Data published in ChEMBL document CHEMBL3616437, “Thiazole compounds with activity against Cryptococcus gattii and Cryptococcus neoformans in vitro” (Eur J Med Chem, 2015).
In brackets after ≈: the same amount, converted by molar mass.

Assays:
[1] = test system: Cryptococcus gattii species complex; test: Antifungal activity against Cryptococcus gattii L27/01 after 48 to 72 hrs by broth microdilution method; format: functional, Cryptococcus bacillisporus
Procedure, shortened: (§1)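 CLSI M27-A3 broth microdilution in RPMI with L-glutamine, buffered to pH 7.0 with 0.165 M MOPS. Colonies grown twice on SDA, 48 h at 35°C. Inoculum set to 70% transmittance at 530 nm, then diluted to 1-5 x10^3 cells/mL. Test agents dissolved in DMSO, serially diluted, tested at 0.1 to 62.5 µM. Plates held at 35°C for 48-72 h. MIC is the lowest concentration giving an optically clear well, read visually against drug-free growth controls.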

[2] = test system: Cryptococcus neoformans; test: Antifungal activity against Cryptococcus neoformans ATCC 62066 after 48 to 72 hrs by broth microdilution method; format: functional
[3] = test system: Vero; test: Cytotoxicity against African green monkey Vero cells assessed as cell viability measured after 48 hrs by MTT assay; format: cell-based; conditions: Chlorocebus sabaeus
Procedure, shortened: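 VERO cells in D-MEM with 5% FBS, used up to 20 passages. Seeded 1 x 10^4 cells/well, pre-incubated 24 h at 37°C. Exposed 48 h at 37°C, 5% CO2, to eight nonserial dilutions from 100 to 0.0128 µM, with 0.5% DMSO control. MTT reduction read-out, corrected for background and blank. IC50 reported as median with 95% CI. Triplicate, two independent experiments.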

[4] = test system: Cryptococcus neoformans; test: Antifungal activity against Cryptococcus neoformans WP after 48 to 72 hrs by broth microdilution method; format: functional
Procedure, shortened: (§2)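 CLSI M27-A3 broth microdilution. Isolates subcultured twice on SDA, 48 h at 35°C. Saline suspension adjusted to 70% transmittance at 530 nm, then diluted to 1-5 x10^3 cells/mL in RPMI with L-glutamine, 0.165 M MOPS, pH 7.0. Compounds in DMSO, tested at […]. 35°C for 48-72 h. MIC read visually as the lowest concentration giving an optically clear well.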

[5] = test system: Cryptococcus gattii species complex; test: Antifungal activity against Cryptococcus gattii LMM818 after 48 to 72 hrs by broth microdilution method; format: functional, Cryptococcus bacillisporus; procedure, shortened: as §1
[6] = Cytotoxicity against C57BL/6 mouse peritoneal macrophages assessed as cell viability measured after 48 hrs by MTT assay; format: cell-based; conditions: C57BL/6, Peritoneal macrophage cell
Procedure, shortened: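 Thioglycollate-elicited peritoneal macrophages from male C57BL/6 mice, 6–8 weeks old, in RPMI with 10% FBS. Seeded 1 x 10^5 cells/well, pre-incubated 24 h at 37°C. Exposed 48 h at 37°C, 5% CO2, to eight nonserial dilutions from 100 to 0.0128 µM, with 0.5% DMSO control. MTT read-out, % inhibition versus DMSO control. IC50 reported as median with 95% CI. Triplicate, two independent experiments.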

[7] = test system: Cryptococcus bacillisporus; test: Antifungal activity against Cryptococcus gattii ATCC 32608 after 48 to 72 hrs by broth microdilution method; format: functional; procedure, shortened: as §1
[8] = test system: Cryptococcus gattii species complex; test: Antifungal activity against Cryptococcus gattii L24/01 after 48 to 72 hrs by broth microdilution method; format: functional, Cryptococcus bacillisporus; procedure, shortened: as §1
[9] = test system: Cryptococcus gattii species complex; test: Antifungal activity against Cryptococcus gattii L28/02 after 48 to 72 hrs by broth microdilution method; format: functional, Cryptococcus bacillisporus; procedure, shortened: as §1
[10] = test system: Cryptococcus neoformans; test: Antifungal activity against Cryptococcus neoformans 28JF after 48 to 72 hrs by broth microdilution method; format: functional; procedure, shortened: as §2
[11] = test system: Cryptococcus neoformans; test: Antifungal activity against Cryptococcus neoformans 96806 after 48 to 72 hrs by broth microdilution method; format: functional; procedure, shortened: as §2
[12] = test system: Cryptococcus gattii species complex; test: Ratio of compound MIC for Cryptococcus gattii LMM818 in presence of fluconazole to compound MIC for Cryptococcus gattii LMM818 in absence of fluconazole by checkerboard microtiter test; format: functional, Cryptococcus bacillisporus
Procedure, shortened: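 Checkerboard microdilution: eight two-fold dilutions of test compound (0.11 to 15.6 µM) crossed with amphotericin B (0.025 to 3.9 µM, in DMSO) or fluconazole (0.48 to 62.5 µM, in water). Inoculum per CLSI M27-A3 in RPMI-MOPS pH 7.0, 1-5 x10^3 cells/mL. Growth 48 to 72 h. Effective MIC is the combination concentration giving complete inhibition. FICs derived from MICs in combination versus alone.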

[13] = test system: Cryptococcus neoformans; test: Antifungal activity against Cryptococcus neoformans 5396 after 48 to 72 hrs by broth microdilution method; format: functional; procedure, shortened: as §2
[14] = test system: Cryptococcus gattii species complex; test: Antifungal activity against Cryptococcus gattii ICB181 after 48 to 72 hrs by broth microdilution method; format: functional, Cryptococcus bacillisporus; procedure, shortened: as §1
[15] = test system: Cryptococcus gattii species complex; test: Antifungal activity against Cryptococcus gattii 547/OTTI-97-PI-10 after 48 to 72 hrs by broth microdilution method; format: functional, Cryptococcus bacillisporus; procedure, shortened: as §1
[16] = test system: Cryptococcus neoformans; test: Antifungal activity against Cryptococcus neoformans F10 after 48 to 72 hrs by broth microdilution method; format: functional; procedure, shortened: as §2
[17] = test system: Cryptococcus gattii species complex; test: Antifungal activity against Cryptococcus gattii 23/10993 after 48 to 72 hrs by broth microdilution method; format: functional, Cryptococcus bacillisporus; procedure, shortened: as §1
[18] = test system: Cryptococcus neoformans; test: Antifungal activity against Cryptococcus neoformans VM-MCMMPI after 48 to 72 hrs by broth microdilution method; format: functional; procedure, shortened: as §2
[19] = Selectivity index, ratio of IC50 for African green monkey Vero cells to MIC for Cryptococcus neoformans ATCC 24067; format: toxicity, cell-based
[20] = test system: Cryptococcus neoformans; test: Antifungal activity against Cryptococcus neoformans ATCC 24067 after 48 to 72 hrs by broth microdilution method; format: functional; procedure, shortened: as §2
[21] = test system: Cryptococcus gattii species complex; test: Antifungal activity against Cryptococcus gattii 1913ER after 48 to 72 hrs by broth microdilution method; format: functional, Cryptococcus bacillisporus; procedure, shortened: as §1
[22] = Selectivity index, ratio of IC50 for C57BL/6 mouse peritoneal macrophages to MIC for Cryptococcus neoformans ATCC 24067
Procedure, shortened: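 SI = IC50/MIC. Thioglycollate-elicited peritoneal macrophages from C57BL/6 mice are seeded at 1 x 10^5/well. They are exposed for 48 h at 37°C to eight concentrations from 100 to 0.0128 µM. Viability read by MTT versus 0.5% DMSO control, triplicate in two experiments.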

[23] = test system: Cryptococcus gattii species complex; test: Antifungal activity against Cryptococcus gattii 196L/03 after 48 to 72 hrs by broth microdilution method; format: functional, Cryptococcus bacillisporus; procedure, shortened: as §1
[24] = test system: Cryptococcus neoformans; test: Antifungal activity against Cryptococcus neoformans CN31 after 48 to 72 hrs by broth microdilution method; format: functional; procedure, shortened: as §2
[25] = test system: Cryptococcus gattii species complex; test: Antifungal activity against Cryptococcus gattii 135L/03 after 48 to 72 hrs by broth microdilution method; format: functional, Cryptococcus bacillisporus; procedure, shortened: as §1
[26] = test system: Cryptococcus neoformans; test: Antifungal activity against Cryptococcus neoformans LMM820 after 48 to 72 hrs by broth microdilution method; format: functional; procedure, shortened: as §2
[27] = test system: Cryptococcus neoformans; test: Antifungal activity against Cryptococcus neoformans ATCC 28957 after 48 to 72 hrs by broth microdilution method; format: functional; procedure, shortened: as §2
[28] = test system: Cryptococcus neoformans; test: Antifungal activity against Cryptococcus neoformans 27JF after 48 to 72 hrs by broth microdilution method; format: functional; procedure, shortened: as §2

c1ccc(-c2csc(NN=C3CCCC3)n2)cc1
MFC [1]: 1.9 µM (≈ 0.489 µg/mL)
MIC [1]: 1.5 µM (≈ 0.386 µg/mL)
MFC [2]: 3.9 µM (≈ 1 µg/mL)
MIC [2]: 1.2 µM (≈ 0.309 µg/mL)
IC50 [3]: > 100 µM
MFC [4]: 3.9 µM (≈ 1 µg/mL)
MIC [4]: 3.2 µM (≈ 0.824 µg/mL)
MFC [5]: 3.9 µM (≈ 1 µg/mL)
MIC [5]: 3.4 µM (≈ 0.875 µg/mL)
IC50 [6]: > 100 µM
MFC [7]: 3.9 µM (≈ 1 µg/mL)
MIC [7]: 2.2 µM (≈ 0.566 µg/mL)
MFC [8]: 7.8 µM (≈ 2.01 µg/mL)
MIC [8]: 1.7 µM (≈ 0.438 µg/mL)
MFC [9]: 3.9 µM (≈ 1 µg/mL)
MIC [9]: 2.7 µM (≈ 0.695 µg/mL)
MFC [10]: 1.9 µM (≈ 0.489 µg/mL)
MIC [10]: 2.6 µM (≈ 0.669 µg/mL)
MFC [11]: 7.8 µM (≈ 2.01 µg/mL)
MIC [11]: 1.9 µM (≈ 0.489 µg/mL)
fractional inhibitory concentration index (FICI) [12]: 1.59
MFC [13]: 0.9 µM (≈ 0.232 µg/mL)
MIC [13]: 1.2 µM (≈ 0.309 µg/mL)
MFC [14]: 1.9 µM (≈ 0.489 µg/mL)
MIC [14]: 1 µM (≈ 0.257 µg/mL)
MFC [15]: 7.8 µM (≈ 2.01 µg/mL)
MIC [15]: 1.9 µM (≈ 0.489 µg/mL)
MFC [16]: 7.8 µM (≈ 2.01 µg/mL)
MIC [16]: 2.2 µM (≈ 0.566 µg/mL)
MFC [17]: 3.9 µM (≈ 1 µg/mL)
MIC [17]: 2.9 µM (≈ 0.746 µg/mL)
MFC [18]: 7.8 µM (≈ 2.01 µg/mL)
MIC [18]: 1.6 µM (≈ 0.412 µg/mL)
selectivity ratio [19]: 29
MIC [20]: 1.9 µM (≈ 0.489 µg/mL)
MFC [21]: 7.8 µM (≈ 2.01 µg/mL)
MIC [21]: 1 µM (≈ 0.257 µg/mL)
Ratio [22]: 29
MFC [23]: 7.8 µM (≈ 2.01 µg/mL)
MIC [23]: 2.2 µM (≈ 0.566 µg/mL)
MFC [24]: 1.9 µM (≈ 0.489 µg/mL)
MIC [24]: 1.9 µM (≈ 0.489 µg/mL)
MFC [25]: 3.9 µM (≈ 1 µg/mL)
MIC [25]: 3.1 µM (≈ 0.798 µg/mL)
MFC [26]: 3.9 µM (≈ 1 µg/mL)
MIC [26]: 2.2 µM (≈ 0.566 µg/mL)
MFC [27]: 7.8 µM (≈ 2.01 µg/mL)
MIC [27]: 2.2 µM (≈ 0.566 µg/mL)
MFC [28]: 7.8 µM (≈ 2.01 µg/mL)
MIC [28]: 3.2 µM (≈ 0.824 µg/mL)
